From PubChem
ASAP1 inh: ASAP1 ArfGAP inhibition; Q9ULH1; ASAP1-stimulated ARF1 GTP hydrolysis, GDP FP detection; inhibition, % at 16.5 µM; hit rate 0.19% among 360,000; AID 624377; in the data active means inhibition above about 25%;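 further: 0% = vehicle with enzyme and substrate and 100% = no enzyme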
PAFAH1B3 inh: PAFAH1B3 (human) inhibition; Q15102; recombinant PAFAH1B3, FP-rhodamine probe, fluorescence polarization; inhibition, % at 3.39 µM; hit rate 0.28% among 340,000; AID 492972;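 active means inhibition above the screen-wide average of all tested compounds plus 3 SD, cut at about 25% in these data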;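 further: 0% = enzyme with DMSO only and 100% = wells lacking PAFAH1B3 protein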
Target sequence (Q15102 whole entry, looked up): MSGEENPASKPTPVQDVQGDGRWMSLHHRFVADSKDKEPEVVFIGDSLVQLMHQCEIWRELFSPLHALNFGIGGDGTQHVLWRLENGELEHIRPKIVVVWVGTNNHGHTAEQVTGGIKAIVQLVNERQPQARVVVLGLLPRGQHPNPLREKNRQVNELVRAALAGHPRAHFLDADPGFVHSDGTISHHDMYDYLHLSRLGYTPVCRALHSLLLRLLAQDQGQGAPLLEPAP
PAFAH1B2 inh: blocks human PAF acetylhydrolase 1b catalytic subunit 2; recombinant PAFAH1B2, FP-rhodamine activity probe, fluorescence polarization; inhibition, % at 3.39 µM; hit rate 1.2% among 340,000;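 active means inhibition above the mean of all tested compounds plus 3 SD, cut at about 24% in these data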;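 further: 0% = enzyme with DMSO and 100% = wells lacking PAFAH1B2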
Target sequence (P68402 whole entry, looked up): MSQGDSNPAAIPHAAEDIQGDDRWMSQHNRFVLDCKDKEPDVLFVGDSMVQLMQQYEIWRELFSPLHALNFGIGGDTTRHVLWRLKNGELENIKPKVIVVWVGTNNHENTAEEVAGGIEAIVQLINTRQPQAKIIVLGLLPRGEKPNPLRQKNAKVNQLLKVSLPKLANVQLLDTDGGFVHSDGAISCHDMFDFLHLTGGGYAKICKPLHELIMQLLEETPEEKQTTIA
ARFGAP1 inh: rat ARFGAP1 inhibition; AID 651572; hit rate 0.26% among 360,000; Q62848; inhibition, % at 16.5 µM; Arfgap1-stimulated ARF1 GTP hydrolysis, GDP FP detection;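 active means inhibition above a per-plate limit, mean inhibition of low control wells plus 3 SD, cut at about 25% in these data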;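 further: 0% = DMSO wells with enzyme and 100% = wells lacking Arfgap1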
Target sequence (Q62848 1-136 limits assumed): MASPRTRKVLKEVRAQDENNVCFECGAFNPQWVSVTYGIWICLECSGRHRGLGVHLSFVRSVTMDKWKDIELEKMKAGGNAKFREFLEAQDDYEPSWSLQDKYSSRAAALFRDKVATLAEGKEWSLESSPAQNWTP
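System: truncated rat Arfgap1 GAP domain / Medium: HEPES-based buffer, pH 7.5 / Also added: N-terminally truncated human ARF1-GTP substrate / Incubation: enzyme reaction 120 min at 25 °C after 20 min preincubation / Measured by: FP of antibody-bound GDP Alexa 633 tracer, ex 620/em 688 nm / Replicates: singlicate, each compound tested once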
PAFAH2 inh: PAFAH2 (human) inhibition; Q99487; recombinant PAFAH2, FP-rhodamine activity probe, fluorescence polarization; inhibition, % at 3.39 µM; hit rate 0.99% among 340,000; AID 492956;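 active means inhibition above the mean over all tested compounds plus 3 SD, cut at about 30% in these data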;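 further: inhibitors block probe labeling of enzyme so polarization drops; 0% = enzyme with DMSO and 100% = wells lacking PAFAH2 protein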
pPAFAH inh: inhibitors of human plasma PAF acetylhydrolase (pPAFAH). recombinant pPAFAH, FP-rhodamine probe fluorescence polarization. inhibition, % at 3.39 µM. hit rate 1.5% among 330,000. Q13093. AID 463082;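 active means inhibition above the mean inhibition across the screen plus 3 SD, cut at about 25% in these data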;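 further: inhibitors block binding of the rhodamine activity-based probe so polarization drops; 0% = enzyme with DMSO and 100% = wells lacking pPAFAH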
An asterisk follows results filed as active; nt = no result given. Hits are enriched below; roughly 2.8% of the tested compounds scored in any of these assays.

SMILES | ASAP1 inh | PAFAH1B3 inh | PAFAH1B2 inh | ARFGAP1 inh | PAFAH2 inh | pPAFAH inh
Cc1ccc(C)c(NS(=O)(=O)c2ccc(OCC(=O)NCC3CCCO3)cc2)c1 (stereo unspecified) | 8.3 | 1.8 | 5.0 | 7.0 | 3.7 | 28.0*
COc1ccc(CNC(=O)COc2ccc(S(=O)(=O)N3CCCCC3)cc2Cl)cc1 | 5.9 | 11.9 | 2.5 | -2.4 | -5.8 | 10.4
O=C(NCC1CCCO1)c1cccc(S(=O)(=O)Nc2ccc(SC(F)F)cc2)c1 (stereo unspecified) | 5.3 | 5.3 | -2.3 | -14.1 | 4.8 | 34.4*
CCCCNc1c(-c2ccc(OC)c(SC3CCCCC3)c2)nc2cnccn12 | nt | 7.3 | 8.3 | nt | -2.9 | 33.0*
CCC1=NNc2cccc3c(OC)ccc1c23 | nt | nt | nt | nt | nt | 48.4*
Cc1cccc(Nc2nnc(SCC(O)=C(C#N)c3nc4ccccc4[nH]3)s2)c1 | -5.3 | 9.5 | 25.8* | 6.7 | 4.0 | nt
Cc1ccc(C(=O)OCC(=O)N2CCC(C)CC2)cc1S(=O)(=O)N1CCCCC1 | -6.1 | 11.0 | 5.0 | -17.3 | 20.6 | 8.2
CCOc1ccc(C(=O)NC2C(=O)N3C(C(=O)O)=C(COC(C)=O)CSC23)cc1OCC (stereo unspecified) | 7.2 | 4.4 | 3.8 | -2.6 | -5.1 | nt
Cc1ccc(NC(=O)c2ccc(N3CCOCC3)c([N+](=O)[O-])c2)cc1S(=O)(=O)N1CCOCC1 | 23.8 | 2.0 | 1.1 | 5.5 | -3.9 | -0.8
N#Cc1c(Cl)cccc1Oc1ccc(S(=O)(=O)Nc2ccccc2)cc1 | 9.1 | nt | nt | -2.3 | nt | 25.5*
Cc1ccc(CCNS(=O)(=O)c2cc3c(cc2C)NC(=O)CO3)cc1 | 5.0 | -2.6 | 24.5* | -7.6 | -7.1 | 8.7
O=C1C(SCCO)=C(SCCO)C(=O)c2ccccc21 | 19.0 | 46.5* | 46.0* | -5.2 | 49.8* | 3.8
CCC1(C(=O)NC(=Nc2ccccc2)Nc2ccccc2)CCOC1=O (stereo unspecified) | 11.8 | 8.2 | 1.9 | -20.4 | 2.3 | nt
Nc1cccc2cc(S(=O)(=O)O)ccc12 | 1.5 | 49.0* | 31.1* | -10.2 | 30.1* | nt
Cc1nnc(NC(=O)C2(c3ccccc3)CCOCC2)s1 | -0.3 | -2.3 | 3.0 | 2.8 | 0.3 | -1.1
COc1ccc(CCN2CC(C(=O)N(C)CC(=O)Nc3ccc(F)c(F)c3F)CC2=O)cc1OC (stereo unspecified) | 2.5 | 4.8 | -4.7 | 7.7 | 0.3 | nt
O=C(O)COc1ccc(Br)cc1CP(=O)(c1ccccc1)c1ccccc1 | 1.0 | -3.9 | 8.2 | -6.8 | -4.1 | 5.8
CCNC(=S)NNC(=O)c1cc(-c2cccc(C)c2)nc2ccccc12 | -0.8 | 0.1 | 31.9* | -13.9 | -2.5 | 22.5
CSc1ncccc1C(=O)OCC(=O)Nc1ccc(Cl)cn1 | -7.9 | 1.1 | 3.1 | -5.7 | 3.5 | 3.9
COc1cccc(C(C(=O)NC2CCCCC2)N(Cc2ccco2)C(=O)c2ccccn2)c1 (stereo unspecified) | 7.6 | 6.0 | 1.2 | 1.8 | -9.1 | 2.9
COc1ccc(CC(=O)OCC(=O)NC2CCCCCC2)cc1OC | -0.2 | 5.3 | 4.2 | 0.8 | 27.9 | nt
Cc1ccc(NC(=O)CSCc2ccco2)cc1 | -2.2 | -1.0 | 5.9 | 5.9 | 5.4 | 2.2
CC(C)CC1NC(=O)c2cccnc2-n2c1nc1cc(F)ccc1c2=O (stereo unspecified) | -3.1 | nt | nt | -6.6 | nt | nt
Cc1cc(N)ccc1N1CCCC1 | nt | 9.0 | 7.7 | nt | 15.6 | 26.1*
O=S1(=O)CCC(=Nc2ccc(Cl)cc2)c2ccsc21 | 3.6 | 10.2 | 1.6 | -10.0 | 6.4 | 2.8
SMILES | ASAP1 inh | PAFAH1B3 inh | PAFAH1B2 inh | ARFGAP1 inh | PAFAH2 inh | pPAFAH inh
Nc1cc(S(=O)(=O)Nc2ccc(Cl)cc2)ccc1N1CCOCC1 | 8.3 | -2.7 | 0.9 | 10.9 | 4.5 | 25.0*
COc1ccc(-n2c(Cc3cccn3C)nnc2SCC(=O)Nc2cccc(OC)c2)cc1 | -0.7 | -2.0 | -2.8 | 3.1 | 9.7 | -3.9
O=C(c1ccccc1F)N1CCN(Cc2cccc(Cl)c2)CC1 | 3.5 | 3.2 | 3.5 | -3.9 | 6.0 | 28.9*
O=C1CCc2cc(S(=O)(=O)Nc3cccc(Cl)c3)ccc2N1 | -3.1 | nt | nt | 0.1 | nt | nt
O=C(N/N=C/c1ccccn1)c1ccccc1 | 8.5 | 7.5 | 3.2 | 1.7 | -6.3 | 6.8
COc1ccc(C(C)=NNS(=O)(=O)c2ccc(C)cc2)cc1OC | -1.5 | nt | nt | 1.1 | nt | nt
C[C@H](CO)N1C[C@H](C)[C@@H](CN(C)Cc2ccc(Cl)c(Cl)c2)Oc2c(NS(=O)(=O)c3ccc(F)cc3)cccc2C1=O | 30.9* | 5.3 | -2.6 | 1.2 | -1.8 | 2.0
Cc1ccc(S(=O)(=O)NNC(=O)CCCCC(=O)NNS(=O)(=O)c2ccc(C)cc2)cc1 | 1.8 | 4.6 | 24.0 | 2.9 | 10.6 | -0.3
O=C(C[C@@H]1C/C=C/CC[C@@H](Cc2ccc(F)cc2)C(=O)OC[C@H](Cc2ccccc2)NC1=O)N[C@H](CO)Cc1ccccc1 | 5.3 | -0.7 | 8.3 | -10.2 | -6.6 | 5.2
CCn1c(SCC(=O)Nc2oc(-c3ccccc3)c(-c3ccccc3)c2C#N)nnc1-c1ccco1 | 4.6 | 9.0 | 25.1* | -7.4 | 10.5 | 21.3
CCOc1ccccc1/C=N/NC(=O)c1cccc(S(=O)(=O)N(CC)CC)c1 | -21.7 | 1.3 | -1.1 | -5.2 | -2.9 | -1.1
COc1ccc(NS(=O)(=O)c2ccc(NC(=O)C(CCSC)NC(N)=O)cc2)cc1 (stereo unspecified) | -8.7 | -2.2 | 2.9 | -4.1 | -5.6 | 31.0*
O=C(COC(=O)c1ccc2c(c1)S(=O)(=O)c1ccccc1C2=O)NC1CC1 | 4.0 | 2.8 | 2.3 | -1.8 | -3.3 | 29.9*
O=[N+]([O-])c1ccccc1C=NN1CCCCCC1 | -3.4 | 5.2 | 1.8 | -2.7 | 4.1 | nt
COc1ccc(CNC(=O)COc2ccc(S(=O)(=O)N3CCCCC3)cc2)cc1 | -3.9 | 2.2 | -0.9 | -1.2 | 2.0 | 27.5*
Cn1nc(C(=O)OCC(=O)Nc2ccc(C(N)=O)cc2)c2ccccc2c1=O | 16.0 | 1.7 | 1.3 | -7.4 | 6.0 | 4.4
Cc1cc(F)ccc1C(O)c1ncc(-c2ccccc2C(F)(F)F)[nH]1 (stereo unspecified) | 2.5 | nt | nt | 2.3 | nt | nt
Cc1cccc2c(N=Nc3ccc(S(=O)(=O)Nc4cccc(Cl)c4)cc3[N+](=O)[O-])c(O)[nH]c12 | -2.3 | 20.7 | 26.1* | 0.9 | 7.8 | 28.4*
CC1CCc2c(sc3nc(CN4CCOCC4)nc(NS(=O)(=O)c4cccc([N+](=O)[O-])c4)c23)C1 (stereo unspecified) | 0.6 | 6.0 | 0.1 | -0.5 | 6.5 | 25.4*
Cc1cc2oc(=O)cc(CN(C)Cc3ccccc3)c2cc1C | 2.9 | nt | nt | -7.3 | nt | nt
Cn1c(CCNC(=O)c2ccco2)nc2cc(NS(=O)(=O)c3ccc(Cl)cc3)ccc21 | 2.2 | 9.2 | 24.8* | 2.1 | 5.5 | 3.1
